Assay results from ChEMBL document CHEMBL3576859, “Novel benzamide-based histamine h3 receptor antagonists: the identification of two candidates for clinical development” (ACS Med Chem Lett, 2015).
Values belong to the compound of their own block, whether it stands above or below them. Activity calls are given as the source filed them. No cut-off for these calls is given here.

What was measured:
Rattus norvegicus [1] = species on record: Rattus norvegicus; assay: Toxicity in rat assessed as phospholipidosis; conditions: in vivo
[2] = Apparent permeability across basolateral to apical side in human Caco2 cells at 10 uM […] by LC/MS/MS analysis; format: ADME, cell-based; conditions: Caco-2
Method in brief: (§1)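 Caco-2 monolayer permeability measured in both directions, apical-to-basolateral and basolateral-to-apical. Reported as P_app (×10−⁶ cm/s), given as A−B/B−A pairs.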

Rattus norvegicus [3] = species on record: Rattus norvegicus; assay: Toxicity in rat assessed as phospholipidosis; format: organism-based; conditions: in vivo
[4] = molecular target: Voltage-gated inwardly rectifying potassium channel KCNH2 (Homo sapiens, UniProt Q12809); assay: Displacement of [3H]-astemizole from human ERG expressed in HEK293 cells after 60 mins by scintillation counting analysis; format: cell-based
[5] = Inhibition of CYP450 in human liver microsomes; format: ADME
[6] = Half life in human; format: ADME, organism-based; conditions: in vivo
Method in brief: (§2)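 Humans given single oral doses. Time to peak plasma concentration and mean t1/2 were determined across the dose range (10–400 mg).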

[7] = Oral bioavailability in Sprague-Dawley rat at 10 mg/kg; format: ADME, organism-based; conditions: in vivo
[8] = Drug uptake in Sprague-Dawley rat brain at 3 mg/kg, po measured at 1 hr; format: ADME, organism-based; conditions: read-out: Drug uptake
Method in brief: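 Rats dosed orally at 3 mg/kg. Brain drug concentration (μM) measured at 1 h post-dose.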

[9] = Clearance in Sprague-Dawley rat; format: ADME, organism-based; conditions: in vivo
Canis familiaris [10] = species on record: Canis familiaris; assay: Toxicity in dog assessed as phospholipidosis; format: organism-based, Canis lupus familiaris; conditions: in vivo
[11] = Metabolic stability in Sprague-Dawley rat liver microsomes assessed as compound remaining at 1 uM after 15 mins; format: ADME; conditions: read-out: Stability
Method in brief: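 Rat liver microsomes incubated with compound for 15 min. Stability expressed as percent of parent remaining.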

Rattus norvegicus [12] = assay: Ex vivo histamine H3 receptor occupancy in Sprague-Dawley rat striatum at 10 mg/kg, sc by autoradiographic analysis; format: functional
Method in brief: (§3)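 Ex vivo H3 receptor occupancy measured after 10 mg/kg subcutaneous dosing in rats. Plasma Cmax was determined in parallel.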

[13] = Apparent permeability across apical to basolateral side in human Caco2 cells at 10 uM after 60 mins by LC/MS/MS analysis; format: ADME, cell-based; conditions: Caco-2
Method in brief: as §1

Homo sapiens [14] = species on record: Homo sapiens; assay: Ex vivo histamine H3 receptor occupancy in human assessed as plasma concentration required to cause maximal receptor occupancy; format: functional
[15] = Tmax in po dosed human; format: ADME, organism-based; conditions: in vivo
Method in brief: as §2

[16] = molecular target: Voltage-gated L-type calcium channel (Rattus norvegicus, UniProt P22002+Q02485+P27732); assay: Binding affinity to rat L-type calcium channel at 1 uM
[17] = Half life in Sprague-Dawley rat at 1 mg/kg, iv; format: ADME, organism-based; conditions: in vivo
[18] = Volume of distribution at steady state in Sprague-Dawley rat; format: ADME, organism-based; conditions: in vivo, read-out: Vdss
Rattus norvegicus [19] = assay: Ex vivo histamine H3 receptor occupancy in Sprague-Dawley rat striatum at 3 mg/kg, po measured at 1 hr by autoradiographic analysis; format: functional
Method in brief: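 After a 3 mg/kg oral dose in rats, ex vivo H3 receptor occupancy was determined by autoradiography at 1 h. Values are mean ± SD.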

[20] = Metabolic stability in human liver microsomes assessed as compound remaining at 1 uM after 15 mins; format: ADME; conditions: read-out: Stability
Method in brief: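 Compound incubated with human liver microsomes for 15 min. Read-out is percent parent remaining.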

Rattus norvegicus [21] = assay: Ex vivo histamine H3 receptor occupancy in Sprague-Dawley rat striatum assessed as maximum plasma concentration required to cause >80% receptor occupancy at 10 mg/kg, sc; format: functional
Method in brief: as §3

Rattus norvegicus [22] = assay: Toxicity in rat assessed as decrease in food consumption at 250 mg/kg, po administered up to 28 days; format: organism-based; conditions: in vivo, 672 h
Method in brief: (§4)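 Rats dosed orally at up to 250 mg/kg daily for up to 28 days. Monitored for clinical signs (salivation, activity), body weight, food consumption and clinical pathology; NOAEL derived.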

[23] = Elimination half life in human at 2 mg; format: ADME, organism-based; conditions: in vivo, read-out: beta t1/2 (converted)
Method in brief: (§5)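 Mean elimination half-life determined in human dose groups receiving 2 mg and 5 mg.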

Histamine H3 receptor = Histamine H3 receptor (Homo sapiens, UniProt Q9Y5N1); assay: Displacement of N-[3H]methylhistamine from human histamine H3 receptor expressed in human SK-N-MC cells after 45 mins; format: cell-based
Cytochrome P450 1A2 = molecular target: T1, Cytochrome P450 1A2 (Homo sapiens, UniProt P05177); assay: Inhibition of CYP1A2 (unknown origin); format: ADME
T1 sequence (P05177 whole entry): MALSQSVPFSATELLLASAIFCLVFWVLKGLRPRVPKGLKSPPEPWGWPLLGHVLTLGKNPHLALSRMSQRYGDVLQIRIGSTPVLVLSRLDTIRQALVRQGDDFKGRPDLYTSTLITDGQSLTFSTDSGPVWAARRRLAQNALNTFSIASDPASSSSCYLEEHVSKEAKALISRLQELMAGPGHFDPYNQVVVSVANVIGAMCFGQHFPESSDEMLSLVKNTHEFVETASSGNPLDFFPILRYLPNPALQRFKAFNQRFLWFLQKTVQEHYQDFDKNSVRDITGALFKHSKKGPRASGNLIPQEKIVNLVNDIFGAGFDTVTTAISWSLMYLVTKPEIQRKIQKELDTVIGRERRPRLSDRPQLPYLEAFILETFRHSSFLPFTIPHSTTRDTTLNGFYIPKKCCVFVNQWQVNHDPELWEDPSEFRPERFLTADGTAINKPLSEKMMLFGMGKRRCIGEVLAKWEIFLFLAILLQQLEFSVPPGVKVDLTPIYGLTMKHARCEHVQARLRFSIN
Method in brief: (§6)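 CYP1A2, 2C9, 2C19, 2D6 and 3A4 inhibition measured and reported as IC₅₀ (μM).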

Rattus norvegicus [24] = assay: Wake-promoting activity in Sprague-Dawley rat assessed as increase in time spent awake at 10 mg/kg, sc administered during light sleep phase measured over first 6 hrs post-treatment; format: functional
Method in brief: (§7)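 Rats treated during the light sleep phase. Time awake, NREM and REM sleep duration scored over the first 6 h post-treatment.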

Cytochrome P450 2C9 = Cytochrome P450 2C9 (Homo sapiens, UniProt P11712); assay: Inhibition of CYP2C9 (unknown origin); format: ADME
Method in brief: as §6

Cytochrome P450 2D6 = Cytochrome P450 2D6 (Homo sapiens, UniProt P10635); assay: Inhibition of CYP2D6 (unknown origin); format: ADME
Method in brief: as §6

Homo sapiens [25] = species on record: Homo sapiens; assay: Toxicity in human assessed as insomnia; format: organism-based; conditions: in vivo
Rattus norvegicus [26] = assay: Wake-promoting activity in Sprague-Dawley rat assessed as decrease in non-rapid eye movement sleep duration at 10 mg/kg, sc administered during light sleep phase measured over first 6 hrs post-treatment; format: functional, organism-based
Method in brief: as §7

Cytochrome P450 3A4 = Cytochrome P450 3A4 (Homo sapiens, UniProt P08684); assay: Inhibition of CYP3A4 (unknown origin); format: ADME
Method in brief: as §6

Cytochrome P450 2C19 = Cytochrome P450 2C19 (Homo sapiens, UniProt P33261); assay: Inhibition of CYP2C19 (unknown origin); format: ADME
Method in brief: as §6

Canis familiaris [27] = assay: Toxicity in dog at 10 to 75 mg/kg/day administered for 5 days; format: organism-based, Canis lupus familiaris; conditions: in vivo, 120 h
Rattus norvegicus [28] = assay: Toxicity in rat assessed as clinical pathology alteration at 250 mg/kg, po administered up to 28 days; format: organism-based; conditions: in vivo, 672 h
Method in brief: as §4

[29] = Elimination half life in human at 5 mg; format: ADME, organism-based; conditions: in vivo, read-out: beta t1/2 (converted)
Method in brief: as §5

Rattus norvegicus [30] = assay: Toxicity in Sprague-Dawley rat assessed as effect on rapid eye movement sleep at 10 mg/kg, sc administered during light sleep phase measured over first 6 hrs post-treatment; format: organism-based; conditions: in vivo
[31] = Plasma protein binding in human; format: ADME, cell-free; conditions: read-out: PPB (converted)
Rattus norvegicus [32] = assay: Toxicity in rat assessed as decrease in locomotor activity at 250 mg/kg, po administered up to 28 days; format: organism-based; conditions: in vivo, 672 h
Method in brief: as §4

Mus musculus = species on record: Mus musculus; assay: Toxicity in mouse; format: organism-based; conditions: in vivo
[33] = Toxicity in po dosed rat administered up to 28 days; format: organism-based; conditions: in vivo
Method in brief: as §4

Rattus norvegicus [34] = assay: Toxicity in rat assessed as decrease in body weight at 250 mg/kg, po administered up to 28 days; format: organism-based; conditions: in vivo, 672 h
Method in brief: as §4

Rattus norvegicus [35] = assay: Toxicity in rat assessed as induction of mild and sporadic salivation at 250 mg/kg, po administered up to 28 days; format: organism-based; conditions: in vivo, 672 h
Method in brief: as §4

Rattus norvegicus [36] = assay: Toxicity in Sprague-Dawley rat assessed as increase in locomotor activity at 10 mg/kg, sc; format: organism-based; conditions: in vivo

Voltage-gated inwardly rectifying potassium channel KCNH2, sequence (Q12809 whole entry): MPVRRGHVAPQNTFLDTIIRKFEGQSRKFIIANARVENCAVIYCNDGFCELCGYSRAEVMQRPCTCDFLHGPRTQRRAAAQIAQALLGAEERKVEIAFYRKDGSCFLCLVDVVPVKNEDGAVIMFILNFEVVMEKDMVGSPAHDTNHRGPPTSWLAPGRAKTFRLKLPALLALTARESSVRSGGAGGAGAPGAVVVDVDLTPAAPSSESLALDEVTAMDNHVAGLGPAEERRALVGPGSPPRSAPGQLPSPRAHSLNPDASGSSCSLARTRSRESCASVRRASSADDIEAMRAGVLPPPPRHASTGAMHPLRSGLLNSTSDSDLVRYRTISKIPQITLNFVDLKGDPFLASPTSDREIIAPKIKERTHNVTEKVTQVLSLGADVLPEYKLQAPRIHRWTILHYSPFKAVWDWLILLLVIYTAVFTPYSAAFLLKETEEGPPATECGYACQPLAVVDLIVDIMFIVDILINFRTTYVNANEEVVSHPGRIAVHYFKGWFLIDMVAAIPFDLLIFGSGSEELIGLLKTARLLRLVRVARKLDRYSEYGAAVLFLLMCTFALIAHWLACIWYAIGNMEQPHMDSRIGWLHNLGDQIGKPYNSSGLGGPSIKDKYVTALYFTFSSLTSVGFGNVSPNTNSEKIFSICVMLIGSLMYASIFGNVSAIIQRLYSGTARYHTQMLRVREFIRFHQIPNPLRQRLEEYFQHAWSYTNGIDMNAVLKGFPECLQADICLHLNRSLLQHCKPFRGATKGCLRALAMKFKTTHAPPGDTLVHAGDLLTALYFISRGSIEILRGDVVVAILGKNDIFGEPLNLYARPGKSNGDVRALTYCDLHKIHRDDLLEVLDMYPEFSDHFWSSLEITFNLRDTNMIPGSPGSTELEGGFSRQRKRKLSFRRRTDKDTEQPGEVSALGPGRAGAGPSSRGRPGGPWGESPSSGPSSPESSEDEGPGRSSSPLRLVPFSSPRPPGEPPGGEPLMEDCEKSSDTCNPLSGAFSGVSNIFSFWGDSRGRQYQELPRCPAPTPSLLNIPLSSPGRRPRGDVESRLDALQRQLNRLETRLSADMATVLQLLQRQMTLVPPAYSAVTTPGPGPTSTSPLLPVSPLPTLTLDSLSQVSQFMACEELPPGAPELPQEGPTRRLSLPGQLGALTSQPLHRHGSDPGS
Histamine H3 receptor, sequence (Q9Y5N1 whole entry): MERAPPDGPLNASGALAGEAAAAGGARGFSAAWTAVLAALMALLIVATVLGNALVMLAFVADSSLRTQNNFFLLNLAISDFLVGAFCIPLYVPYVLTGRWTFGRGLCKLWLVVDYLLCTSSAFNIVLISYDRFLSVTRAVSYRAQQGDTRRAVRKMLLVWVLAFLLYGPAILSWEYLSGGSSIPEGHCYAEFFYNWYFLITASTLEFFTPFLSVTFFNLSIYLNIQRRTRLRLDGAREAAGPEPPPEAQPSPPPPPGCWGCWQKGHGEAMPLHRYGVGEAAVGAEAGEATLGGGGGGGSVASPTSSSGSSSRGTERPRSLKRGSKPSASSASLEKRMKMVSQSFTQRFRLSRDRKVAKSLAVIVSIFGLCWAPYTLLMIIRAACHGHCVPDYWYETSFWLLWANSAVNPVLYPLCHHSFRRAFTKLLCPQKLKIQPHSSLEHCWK
Cytochrome P450 2C9, sequence (P11712 whole entry): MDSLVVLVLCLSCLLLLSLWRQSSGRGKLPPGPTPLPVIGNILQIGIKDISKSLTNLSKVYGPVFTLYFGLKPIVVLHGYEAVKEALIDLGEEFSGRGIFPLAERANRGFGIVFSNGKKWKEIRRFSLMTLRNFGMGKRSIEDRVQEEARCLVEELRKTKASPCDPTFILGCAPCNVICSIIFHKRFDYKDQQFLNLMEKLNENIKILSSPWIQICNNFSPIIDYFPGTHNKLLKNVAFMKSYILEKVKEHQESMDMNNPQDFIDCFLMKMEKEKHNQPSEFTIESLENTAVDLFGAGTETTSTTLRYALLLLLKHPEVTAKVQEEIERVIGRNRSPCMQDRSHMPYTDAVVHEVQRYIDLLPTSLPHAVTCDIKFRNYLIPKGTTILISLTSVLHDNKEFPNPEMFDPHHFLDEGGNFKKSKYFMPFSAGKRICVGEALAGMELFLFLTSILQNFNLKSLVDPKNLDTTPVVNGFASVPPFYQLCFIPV
Cytochrome P450 2C19, sequence (P33261 whole entry): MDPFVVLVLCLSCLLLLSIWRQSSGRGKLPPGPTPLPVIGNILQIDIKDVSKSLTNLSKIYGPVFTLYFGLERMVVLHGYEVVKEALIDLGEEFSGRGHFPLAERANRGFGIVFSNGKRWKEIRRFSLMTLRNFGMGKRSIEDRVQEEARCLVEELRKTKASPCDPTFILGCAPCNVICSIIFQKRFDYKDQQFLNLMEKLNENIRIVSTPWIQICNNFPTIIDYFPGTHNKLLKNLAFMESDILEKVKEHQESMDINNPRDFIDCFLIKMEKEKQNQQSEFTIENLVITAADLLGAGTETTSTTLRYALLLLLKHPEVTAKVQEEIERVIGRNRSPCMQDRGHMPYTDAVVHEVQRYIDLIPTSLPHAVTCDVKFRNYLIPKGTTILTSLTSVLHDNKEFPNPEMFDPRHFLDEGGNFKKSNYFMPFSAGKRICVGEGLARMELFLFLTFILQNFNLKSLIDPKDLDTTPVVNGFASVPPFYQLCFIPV
Cytochrome P450 2D6, sequence (P10635 whole entry): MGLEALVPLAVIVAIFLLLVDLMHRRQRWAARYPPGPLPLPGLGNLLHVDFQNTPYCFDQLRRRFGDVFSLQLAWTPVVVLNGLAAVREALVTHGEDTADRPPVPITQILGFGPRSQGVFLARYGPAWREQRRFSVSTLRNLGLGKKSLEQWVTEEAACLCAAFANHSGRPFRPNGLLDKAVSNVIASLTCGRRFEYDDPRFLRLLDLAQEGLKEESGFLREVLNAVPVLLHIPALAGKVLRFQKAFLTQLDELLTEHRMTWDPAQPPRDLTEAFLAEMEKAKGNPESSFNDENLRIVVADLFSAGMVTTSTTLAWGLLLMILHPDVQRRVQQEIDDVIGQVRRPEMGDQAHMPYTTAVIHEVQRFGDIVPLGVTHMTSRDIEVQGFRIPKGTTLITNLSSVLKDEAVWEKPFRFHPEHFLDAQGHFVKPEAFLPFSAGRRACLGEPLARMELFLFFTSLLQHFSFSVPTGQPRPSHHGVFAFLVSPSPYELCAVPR
Cytochrome P450 3A4, sequence (P08684 whole entry): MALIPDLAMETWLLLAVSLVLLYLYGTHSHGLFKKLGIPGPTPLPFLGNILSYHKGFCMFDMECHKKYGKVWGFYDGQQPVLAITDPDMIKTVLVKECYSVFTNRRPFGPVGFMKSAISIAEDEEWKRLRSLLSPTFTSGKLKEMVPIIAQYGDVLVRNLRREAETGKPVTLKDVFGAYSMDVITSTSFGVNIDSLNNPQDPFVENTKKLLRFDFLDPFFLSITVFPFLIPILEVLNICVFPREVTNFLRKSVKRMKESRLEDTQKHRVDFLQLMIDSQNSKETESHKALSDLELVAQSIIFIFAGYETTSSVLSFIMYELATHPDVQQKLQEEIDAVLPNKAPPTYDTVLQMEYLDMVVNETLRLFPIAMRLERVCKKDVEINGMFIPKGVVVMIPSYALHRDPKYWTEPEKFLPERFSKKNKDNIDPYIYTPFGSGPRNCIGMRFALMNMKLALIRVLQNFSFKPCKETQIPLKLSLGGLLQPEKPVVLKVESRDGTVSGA

Papp B→A at 10 µM [2]: 37.8 ×10⁻⁶ cm/s
inhibition (INH) [5]: Not Active
half-life [6]: 13.9 h
bioavailability [7]: 112%
concentration at 1 h [8]: 2540 nM
clearance [9]: 21.6 mL/min/kg
remaining at 0.25 h, 1 µM [11]: 44.1%
Papp A→B at 1 h, 10 µM [13]: 108 ×10⁻⁶ cm/s
Tmax [15]: 0.5 h
Activity [16]: Not Active
half-life [17]: 0.9 h
Vd [18]: 1.7 L/kg
remaining at 0.25 h, 1 µM [20]: 96.1%
Structure (SMILES): Cl.O=C(c1ccc(CN2CCOCC2)cc1)N1CCN(C2CC2)CC1
Activity (Rattus norvegicus [1]): Non-toxic
Activity (Rattus norvegicus [3]): Non-toxic
IC50 [4]: > 10 µM
Activity (Canis familiaris [10]): Non-toxic
Occ (Rattus norvegicus [12]): >80%
Activity (Homo sapiens [14]): 200 ng/mL
Occ (Rattus norvegicus [19]): 58%
Activity (Rattus norvegicus [21]): 1933 ng/mL

Papp B→A at 10 µM [2]: 20.9 ×10⁻⁶ cm/s
half-life [23]: 49.1 h
Ki (Histamine H3 receptor): 0.0025 µM
IC50 (Cytochrome P450 1A2): > 40 µM
bioavailability [7]: 62%
concentration at 1 h [8]: 5370 nM
IC50 (Cytochrome P450 2C9): > 40 µM
clearance [9]: 12.8 mL/min/kg
IC50 (Cytochrome P450 2D6): > 40 µM
IC50 (Cytochrome P450 3A4): > 40 µM
IC50 (Cytochrome P450 2C19): > 40 µM
Papp A→B at 1 h, 10 µM [13]: 22.4 ×10⁻⁶ cm/s
half-life [29]: 56.1 h
fraction unbound [31]: 0.876
Activity [16]: Not Active
half-life [17]: 3.2 h
Vd [18]: 3.6 L/kg
remaining at 0.25 h, 1 µM [20]: 65%
Structure (SMILES): CC(C)N1CCN(C(=O)c2ccc(CN3CCOCC3)cc2)CC1.O=C(O)/C=C\C(=O)O
Activity (Rattus norvegicus [22]): Toxic
IC50 [4]: > 10 µM
Time (Rattus norvegicus [24]): 1 h
Activity (Homo sapiens [25]): Toxic
Activity (Rattus norvegicus [26]): Active
Activity (Canis familiaris [27]): Non-toxic
Activity (Rattus norvegicus [28]): Toxic
Activity (Rattus norvegicus [30]): Non-toxic
Activity (Rattus norvegicus [32]): Toxic
Activity (Mus musculus): Non-toxic
NOAEL at 672 h [33]: 25 mg/kg/day
Activity (Rattus norvegicus [34]): Toxic
Activity (Rattus norvegicus [35]): Toxic
Activity (Rattus norvegicus [36]): Non-toxic
Occ (Rattus norvegicus [19]): 86%

bioavailability [7]: 14%
concentration at 1 h [8]: 540 nM
clearance [9]: 41.4 mL/min/kg
remaining at 0.25 h, 1 µM [11]: 26.8%
half-life [17]: 1.1 h
Vd [18]: 3.9 L/kg
remaining at 0.25 h, 1 µM [20]: 83.6%
Structure (SMILES): O=C(c1ccc(CN2CCC(F)CC2)cc1)N1CCN(C2CC2)CC1
IC50 [4]: > 10 µM
Occ (Rattus norvegicus [19]): 25%

bioavailability [7]: 31%
clearance [9]: 113 mL/min/kg
half-life [17]: 2.1 h
Vd [18]: 20.3 L/kg
Structure (SMILES): O=C(c1ccc(CN2CCC(F)CC2)cc1)N1CCN(C2CCC2)CC1
IC50 [4]: > 10 µM
